From PubChem BioAssay
This is a sample that favours compounds with a hit; in the whole collection about 0.74% have one here.
Tn7 DDE FP: inhibitors of Tn7 peptide binding to fibrin DD(E), primary screen, biochemical, fluorescence polarization, human fibrin, Tn7 probe; actives 0.13% (n = 370,000); FP displacement of FITC-Tn7 peptide from fibrin DD(E); 0% = median of compound wells per plate; inhibition, % at 8.3 µM;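 active means inhibition above the mean of compounds falling within the control limits plus 3 SD of them, cut at about 14% in these data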;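 further: 0% = plate median of compound wells and 100% = 10 µM Aha-Tn7 peptide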
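Assay system: Human clot-derived fibrin DD(E) complex | Buffer or medium: Tris/NaCl/CaCl2 buffer, pH 7.8 | Repeats: One replicate per compound | Benchmarks: Aha-Tn7 high control | Measure: % inhibition scaled between sample-field median and high-control FP | Schedule: 10 min plus 3 h, room temperature | Signal: Fluorescence polarization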
Tn6 DDE FP: inhibitors of Tn6 peptide binding to fibrin DD(E), primary screen, biochemical, fluorescence polarization, human fibrin, Tn6 probe | AID 720509, 2013 | Fibrin DD(E) TRITC-Tn6 fluorescence polarization displacement | inhibition, % at 8.3 µM | actives 0.21% (n = 370,000);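 active means inhibition above a per-campaign cutoff: mean of compounds within control limits plus 3 SD, cut at about 15% in these data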;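 further: 0% = median of all compound wells on the plate and 100% = blocking peptide control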
ASAP1 GAP inh: inhibitors of human ASAP1 ArfGAP activity, primary screen, biochemical, fluorescence polarization. actives 0.19% (n = 360,000). Arf-GAP with SH3 domain, ANK repeat and PH domain-containing protein 1 (Homo sapiens), …. inhibition, % at 16.5 µM. ASAP1-stimulated ARF1 GTP hydrolysis, GDP FP detection; in the data active means inhibition above about 25%;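 further: 0% = vehicle with enzyme and substrate and 100% = no enzyme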
Target sequence (Q9ULH1 325-724 limits assumed): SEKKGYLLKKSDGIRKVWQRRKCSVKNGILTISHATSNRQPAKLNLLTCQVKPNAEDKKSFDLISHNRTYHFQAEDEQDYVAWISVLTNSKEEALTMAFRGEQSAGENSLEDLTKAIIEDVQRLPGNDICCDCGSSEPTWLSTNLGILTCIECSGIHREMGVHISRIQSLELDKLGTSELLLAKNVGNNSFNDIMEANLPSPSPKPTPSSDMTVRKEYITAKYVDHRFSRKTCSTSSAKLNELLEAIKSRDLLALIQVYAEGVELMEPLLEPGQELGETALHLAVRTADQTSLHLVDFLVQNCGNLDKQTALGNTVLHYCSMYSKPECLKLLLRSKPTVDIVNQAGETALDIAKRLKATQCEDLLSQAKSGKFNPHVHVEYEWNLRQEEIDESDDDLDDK
ARFGAP1 inhibitor: inhibitors of rat ARFGAP1 GAP activity, primary screen, biochemical, fluorescence polarization, GDP tracer | inhibition, % at 16.5 µM | Arfgap1-stimulated ARF1 GTP hydrolysis, GDP FP detection | ADP-ribosylation factor GTPase-activating protein 1 (Rattus norvegicus), Q62848 | actives 0.26% (n = 360,000) | AID 651572, 2012;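 active means inhibition above a per-plate limit, mean inhibition of low control wells plus 3 SD, cut at about 25% in these data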;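 further: 0% = DMSO wells with enzyme and 100% = wells lacking Arfgap1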
Target sequence (Q62848 1-136 limits assumed): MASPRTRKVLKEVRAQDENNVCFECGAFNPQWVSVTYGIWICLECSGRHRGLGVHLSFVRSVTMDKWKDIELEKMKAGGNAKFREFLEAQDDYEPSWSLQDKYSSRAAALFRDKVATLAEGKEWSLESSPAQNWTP
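Material: rat Arfgap1 GAP domain (His6, aa 1-136), purified enzyme. Also added: human ARF1(Δ1-17)-GTP substrate. Compound dosing: 16.5 µM single point, 1.26% DMSO. Timing: enzyme reaction 120 min at 25 °C after 20 min preincubation. Signal: GDP detection by fluorescence polarization. Read-out basis: percent inhibition of GAP-stimulated GDP formation, scaled between DMSO and no-Arfgap1 medians.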
ASAP1 GAP conf: ASAP1 GAP activity inhibitors, confirmation, biochemical, fluorescence polarization, human, triplicate; shares compounds with ASAP1 GAP inh; ASAP1-stimulated Arf1 GTPase, GDP fluorescence polarization; inhibition, % at 16.5 µM; actives 37% (n = 620); AID 624431, 2012;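 active means mean inhibition over triplicates exceeds the hit threshold derived for the earlier primary screening run, cut at about 25% in these data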
* hit, by the source's call; / = no result given.

SMILES	Tn7 DDE FP	Tn6 DDE FP	ASAP1 GAP inh	ARFGAP1 inhibitor	ASAP1 GAP conf
CCN(Cc1ccccc1)c1ccc(/C=C(\C#N)c2ccccn2)cc1	5	2	3	1	/
O=S1(=O)N[C@@H](Cc2ccccc2)COc2cc(NCCCN3CCOCC3)ccc21	-6	-12	-1	2	/
CC(Oc1ccc(Cl)cc1Cl)c1nc(-c2ccc(NC(=O)c3ccncc3)cc2)no1 (centres undefined)	-3	-11	25*	4	8
COc1ccc(N2C(=O)c3n[nH]c(C)c3C2c2ccc(F)cc2)cc1 (centres undefined)	3	0	-7	3	/
COc1ccc(-n2nnc3c(=O)n(CC(=O)Nc4ccc5c(c4)OCCO5)cnc32)cc1OC	9	3	108*	13	73*
O=C(C1CCCN(Cc2ccccc2[N+](=O)[O-])C1)N1CCCC1 (centres undefined)	1	-5	27*	-9	3
COc1ccc(NC(=O)c2ccc(-c3ccccc3C(F)(F)F)o2)cc1	0	2	26*	11	11
COc1cccc(NC(=O)C2(C)CCN2Cc2ccc(OC)c3ccccc23)c1 (centres undefined)	-1	5	29*	24	4
CC(C)CNc1cccc2c1S(=O)(=O)N[C@@H](Cc1ccccc1)CO2	-1	-10	5	16	/
O=C(NCc1ccccc1)[C@@H]1CCCN1C(=O)[C@H]1CCCN1C(=O)c1ccccc1C(F)(F)F	1	-1	-2	-5	/
Cc1cc(N2CCN(C(=O)OC(C)(C)C)C[C@H]2C)ccc1N1C[C@@H](C)O[C@@H](C)C1	1	0	6	-5	/
CCN(CC)C(=O)CC[C@@H]1CC[C@]2(CCCN(C(=O)C3CCCCC3)C2)O1	2	-1	/	/	/
COc1ccc(NS(=O)(=O)c2ccc(NC(=S)NC(=O)C(C)C)cc2)cc1	-5	2	31*	2	11
CCCOc1cc2c(C#N)c(N3CCCC3)nc(N)c2c(N)n1	4	-3	36*	7	17
NS(=O)(=O)c1ccc(NC(=O)CN2CCN(Cc3ccccc3)CC2)cc1	-1	-4	0	-6	/
NS(=O)(=O)c1ccc(NC(=O)CN2CCN(S(=O)(=O)/C=C/c3ccccc3)CC2)cc1	-6	7	30*	9	4
C[C@@H]1CN([C@@H](C)CO)C(=O)c2cc(Br)cnc2O[C@@H]1CN(C)C(=O)c1ccc(F)cc1	0	3	8	1	/
C=CCN1C(=O)c2[nH]nc(-c3ccccc3)c2C1c1ccc(C)cc1 (centres undefined)	5	-4	6	-1	/
COc1ccc(C=NN(C)C(=O)Nc2cccc(Cl)c2)cc1OC	9	4	6	3	/
O=[N+]([O-])c1ccc(OCCOc2ccccc2/C=N/n2cnnc2)cc1	4	3	37*	-2	46*
CN(C)CCCC1Sc2ccccc2Sc2ccccc21 (centres undefined)	-7	-1	6	3	/
CCN1CCN(c2cc(C)c3cc(NC(=O)c4ccc(OC)c(OC)c4)ccc3n2)CC1	-4	-14	37*	22	50*
O=C(NCCc1ccccc1Cl)[C@@H]1CCCN1C(=O)[C@@H](NS(=O)(=O)c1ccc(F)cc1F)C1CCCCC1	4	-5	13	4	/
O=[N+]([O-])c1cc(C(F)(F)F)ccc1NCCc1c[nH]c2ccc(O)cc12	-2	-10	26*	3	12
CCN(C(=S)NCc1ccccc1)c1cccc2ccccc12	0	-6	25*	0	2
SMILES	Tn7 DDE FP	Tn6 DDE FP	ASAP1 GAP inh	ARFGAP1 inhibitor	ASAP1 GAP conf
O=C(N/N=C/C(Br)=C/c1ccccc1)c1ccc([N+](=O)[O-])cc1	11	0	48*	4	78*
Cn1c(C(=O)Nc2ccccc2)cc2sccc21	-2	-1	31*	14	10
COC(=O)[C@]12C[C@H](CC(=O)N3CCSCC3)C(=O)N(Cc3ccccc3)C1=C[C@H](C1CCCC1)O[C@@H]2C	8	11	0	6	/
CN1CCN(c2ccc(Cl)cc2NC(=O)c2cccc(S(=O)(=O)N(C)C)c2)CC1	6	-3	7	-10	/
CCOc1ccc(NS(=O)(=O)c2ccc(NC(=S)NC(=O)C(C)C)cc2)cc1	-2	-7	5	1	/
CCOc1ccc(Br)cc1S(=O)(=O)Nc1ccc(C(=O)OCC(=O)N(C)c2ccccc2)cc1	-2	2	26*	0	10
CCCS(=O)(=O)c1c(S(=O)(=O)CCC)c2ccc(C(N)=O)cn2c1C(=O)c1ccc(F)cc1	-4	2	-1	2	/
Nc1ncnc2c1ncn2[C@@H]1O[C@H](C(=O)N[C@@H](CCc2ccccc2)C(=O)N2CCN(C(=O)C(F)(F)F)CC2)[C@@H](O)[C@H]1O	-4	3	-11	2	/
CCOc1ccc2[nH]c(C(=O)N/N=C/c3ccccc3OC)cc2c1	-2	-14	30*	10	28*
O=C(CNC(=O)c1ccc(Cl)cc1Cl)NCCCn1ccnc1	2	1	29*	5	-4
Cc1cc(NC2=CC(=O)C(=O)c3ccccc32)no1	4	5	29*	1	10
FC(F)(F)c1cc(-c2ccco2)nc(-n2cnc3ccccc32)n1	3	0	-6	11	/
O=C(CNC(=O)c1ccc(F)cc1)Nc1ccccc1C(F)(F)F	-1	-2	25*	-11	1
NC(=S)NN=C1c2cc(OCCN3CCOCC3)ccc2-c2ccc(OCCN3CCOCC3)cc21	-5	-9	25*	5	22
O=C(Cn1nc(-c2ccc3c(c2)OCCO3)ccc1=O)Nc1ccc(-n2cnnn2)cc1	8	5	36*	11	36*
Cc1cccc(NC(=S)Nc2cccc3ccccc23)c1	-5	-7	4	3	/
COc1ccc(-c2csc(NC(=O)CN3C(=O)NC4(CCCC4)C3=O)n2)c(OC)c1	10	4	4	-5	/
COc1cc(OC)cc(C(=O)N[C@H](C(=O)OCC(=O)c2c[nH]c3ccccc23)C(C)C)c1	-2	1	28*	16	13
CC1(C)CC(=O)C=C(c2n[nH]nc2-c2ccccc2)C1	4	10	-5	8	/
CN1CCN(c2ccc(NC(=O)c3ccc(-c4cccc([N+](=O)[O-])c4)o3)cc2)CC1	0	-9	31*	17	106*
O=C(O)C1Nc2c(O)cccc2C2C=CCC12 (centres undefined)	4	8	26*	-3	20
N#Cc1cn(CC(=O)NCCc2c[nH]c3ccccc23)c2ccccc12	5	-1	27*	-8	7
COc1ccc([C@H]2CN(c3ccc(OC)cc3)C(=O)[C@@H]2CC(=O)Nc2ccccc2)cc1	2	-3	28*	0	5
CCO[C@@H]1OC(C(=O)O)=C[C@H](c2csc3ccccc23)[C@H]1CCCO	0	1	5	1	/
